Calls of active or inactive are those of the source. The rule behind the calls is not given here.
What was measured:
Mus musculus [1] = species: Mus musculus; experiment: Percent increase in life span (% ILS) was tested at optimal dose.; type: functional
How it was run: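 In vivo murine P388 lymphocytic leukemia screen; antitumor effect read as percent increase in life span (% ILS).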

Mus musculus [2] = species: Mus musculus; experiment: Number of animals survived after 30 days; 6/8; type: functional
Mus musculus [3] = species: Mus musculus; experiment: Number of animals survived after 60 days; 3/6; type: functional
P388 [4] = experiment: Lethal dose in murine lymphocytic leukemia P388 cells; type: functional, Mus musculus
P388 [5] = experiment: Antitumor activity in murine lymphocytic leukemia P388 cells; type: functional, Mus musculus
How it was run: (§1)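 Preliminary in vivo antitumor screen in mice bearing murine lymphocytic leukemia P388. The read-out is percent increase in life span (% ILS). Highest nontoxic doses used in the assay are reported in parentheses.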

Mus musculus [6] = species: Mus musculus; experiment: Number of animals survived after 30 days of treatment; 0/6.; type: functional
Mus musculus [7] = species: Mus musculus; experiment: Number of animals survived after 30 days; 3/6; type: functional
Mus musculus [8] = species: Mus musculus; experiment: Number of animals survived after 60 days; 0/6; type: functional
P388 [9] = experiment: The compound tested for the highest non-toxic dose in murine lymphocytic leukemia P388.; type: functional, Mus musculus
How it was run: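 In vivo murine P388 lymphocytic leukemia screen; the value reported is the highest nontoxic dose used in the assay.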

Mus musculus [10] = species: Mus musculus; experiment: Percent increase in life span (% ILS) was tested at optimal dose; I indicates inactive; type: functional, organism-based; how it was run: as §1
P388 [11] = experiment: The compound tested for the lethal dose in murine lymphocytic leukemia P388.; type: ADME; settings: mouse
Mus musculus [12] = species: Mus musculus; experiment: Number of animals survived after 30 days; 2/6; type: functional
Mus musculus [13] = species: Mus musculus; experiment: Number of animals survived after 30 days; 1/6; type: functional
Mus musculus [14] = species: Mus musculus; experiment: Number of animals survived after 30 days; 4/6; type: functional
Mus musculus [15] = species: Mus musculus; experiment: Number of animals survived after 30 days; type: functional

Structure (SMILES) | ILS (Mus musculus [1]) [%] | LD20 (P388 [4]) [mg/kg] | Optimal dose (P388 [5]) [mg/kg] | No. of animals survived (Mus musculus [6]) | Highest non-toxic dose (P388 [9]) [mg/kg] | ILS (Mus musculus [10]) | also measured
CC(CO)(CO)NCc1cc2c3ccccc3ccc2c2ccccc12 [CRISNATOL] | 215 | 120 | 120 |  |  |  | No. of animals survived (Mus musculus [2]): 6; No. of animals survived (Mus musculus [3]): 3
CC(CO)(CO)NCc1ccc2ccc3ccccc3c2c1.Cl | 20 | 250 | 225 | 0 |  |  | 
CC(CO)(CO)NCc1c2c(cc3ccccc13)Cc1ccccc1-2 | 210 |  | 250 |  | 250 |  | No. of animals survived (Mus musculus [7]): 3; No. of animals survived (Mus musculus [8]): 0
CC(CO)(CO)NCc1cc2ccccc2c2ccccc12.Cl | 60 | 125 | 150 | 0 |  |  | 
CC(CO)(CO)NCc1ccc2cc3ccccc3cc2c1.Cl |  |  | 250 |  | 250 | inactive | 
CC(CO)(CO)NCc1cccc2c1-c1cccc3cccc-2c13.Cl | 142 |  | 100 | 0 |  |  | LD20 (P388 [11]): 123 mg/kg
CC(CO)(CO)NCc1ccc2c3ccccc3c3ccccc3c2c1.Cl | 100 | 85 | 85 | 0 |  |  | 
CC(CO)(CO)NCc1c2ccccc2cc2ccccc12.Cl | 30 | 150 | 150 | 0 |  |  | 
CC(CO)(CO)NCc1cc2c3c(cccc3c1)-c1ccccc1-2.Cl | 105 |  | 160 | 0 |  |  | LD20 (P388 [11]): 160 mg/kg
CC(CO)(CO)NCc1c2ccccc2cc2cc3ccccc3cc12 | 165 | 60 | 60 |  |  |  | No. of animals survived (Mus musculus [12]): 2; No. of animals survived (Mus musculus [8]): 0
CC(CO)(CO)NCc1ccc2c(c1)-c1cccc3cccc-2c13.Cl |  |  | 150 |  | 166 | inactive | 
CC(CO)(CO)NCc1cccc2ccc3c4ccccc4ccc3c12 | 120 | 225 | 225 |  |  |  | No. of animals survived (Mus musculus [13]): 1; No. of animals survived (Mus musculus [8]): 0
CC(CO)(CO)NCc1ccc(-c2ccccc2)c2ccccc12.Cl |  |  | 175 |  | 175 | inactive | 
CC(CO)(CO)NCc1c2ccccc2cc2c1ccc1ccccc12 | 180 | 220 | 180 |  |  |  | No. of animals survived (Mus musculus [12]): 2; No. of animals survived (Mus musculus [8]): 0
CCCCCCCCCCCCNC(C)(CO)CO.Cl |  |  | 75 |  | 75 | inactive | 
CC(CO)(CO)NCc1cccc2ccc3ccccc3c12.Cl |  |  | 269 |  | 269 | inactive | 
CC(CO)(CO)NCc1ccc2ccccc2c1.Cl |  |  | 240 |  | 240 | inactive | 
CC(CO)(CO)NCc1c2ccccc2c2ccc3cccc4ccc1c2c43 | 100 | 123 | 100 | 0 |  |  | 
CC(CO)(CO)NCc1c2c3c(cccc3c3ccccc13)C=C2 | 225 | 125 | 110 |  |  |  | No. of animals survived (Mus musculus [14]): 4; No. of animals survived (Mus musculus [8]): 0
CC(CO)(CO)NCc1ccccc1.Cl |  |  | 350 |  | 350 | inactive | 

Structure (SMILES) | ILS (Mus musculus [1]) [%] | LD20 (P388 [4]) [mg/kg] | Optimal dose (P388 [5]) [mg/kg] | No. of animals survived (Mus musculus [6]) | Highest non-toxic dose (P388 [9]) [mg/kg] | ILS (Mus musculus [10]) | also measured
CC(CO)(CO)NCc1cc2ccc3ccccc3c2c2ccccc12 | 42 | 15 | 7.5 | 0 |  |  | 
CC(CO)(CO)NCc1ccc(-c2ccccc2)cc1.Cl |  |  | 283 |  | 283 | inactive | 
CC(CO)(CO)NCc1ccc2c3c(cccc13)-c1ccccc1-2.Cl | 190 |  | 105 |  |  |  | No. of animals survived (Mus musculus [15]): 5; No. of animals survived (Mus musculus [3]): 3; LD20 (P388 [11]): 110 mg/kg
CC(CO)(CO)NCc1c2c3c(cccc3c3ccccc13)CC2 | 200 | 70 | 60 |  |  |  | No. of animals survived (Mus musculus [7]): 3; No. of animals survived (Mus musculus [8]): 0
CC(CO)(CO)NCc1ccc2c(ccc3c4ccccc4ccc23)c1 |  | 450 | 450 |  |  | inactive | 
CC(CO)(CO)NCc1cc2c3c(ccc4c3c1CCC4)CCC2.Cl |  |  | 151 |  | 151 | inactive | 
CC(CO)(CO)NCc1ccc2c(c1)Cc1ccccc1-2.Cl |  |  | 225 |  | 225 | inactive | 
CC(CO)(CO)NCc1ccc2ccc3c4ccccc4ccc3c2c1 | 20 | 110 | 110 | 0 |  |  | 
CC(CO)(CO)NCc1cc2cccc3ccc4cccc1c4c32.Cl | 45 | 40 | 40 | 0 |  |  | 
CC(CO)(CO)NCc1ccc2c3c1ccc1cccc(c13)C2 | 45 | 300 | 270 | 0 |  |  | 
CC(CO)(CO)NCc1cccc2cc3ccccc3cc12.Cl | 125 | 110 | 120 | 0 |  |  | 
CC(CO)(CO)NCc1ccc2c3cccc4cccc(c5cccc1c52)c43.Cl | 100 | 425 | 350 | 0 |  |  | 
CC(CO)(CO)NCc1cccc2ccccc12.Cl |  |  | 180 |  | 180 | inactive | 
CC(CO)(CO)NCc1cccc2c3ccccc3c3ccccc3c12.Cl | 25 | 165 | 155 | 0 |  |  | 
CC(CO)(CO)NCc1ccc2c(ccc3cc4ccccc4cc32)c1 | 20 | 200 | 200 | 0 |  |  | 
CC(CO)(CO)NCc1ccc2ccc3cccc4ccc1c2c34.Cl | 120 | 275 | 260 | 0 |  |  | 
CC(CO)(CO)NCc1ccc2cccc3c2c1-c1ccccc1-3.Cl | 100 |  | 140 | 0 |  |  | LD20 (P388 [11]): 140 mg/kg
CC(CO)(CO)NCc1cccc2c1ccc1ccccc12.Cl | 65 | 225 | 230 | 0 |  |  | 
CC(CO)(CO)NCc1ccc2c(ccc3ccccc32)c1.Cl | 33 | 175 | 200 | 0 |  |  | 
